Cmax, t1/2 lambda z and Radiolabel recovery data for one compound are collected here from ChEMBL document CHEMBL3525900, “Pharmacokinetics, distribution, and metabolism of [14C]sunitinib in rats, monkeys, and humans” (Drug Metab Dispos, 2012).

The subject of data set [1] is Rattus norvegicus. Briefly: Cmax as total radioactivity in female Sprague-Dawley rat plasma at 15 mg/kg, po administered as single dose by LC/MS/MS analysis. The data set is classed as ADME, organism-based. Also noted: dose 15 mg/kg, dosed compound name [14C]Sunitinib, route oral. Conditions: in vivo. The procedure, abridged: (§1)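 Single dose of [14C]sunitinib L-malate as free base, 50 µCi/kg. IV dose was 5 mg/kg by tail vein in 5 females. Oral dose was 15 mg/kg by gavage in 3 females and 3 males. Total radioactivity was by scintillation counting. […] Cmax was read from raw data, t½ by log-linear regression, AUC by linear trapezoidal rule.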

The subject of data set [2] is Rattus norvegicus. Put plainly: Apparent terminal half life as total radioactivity in female Sprague-Dawley rat plasma at 15 mg/kg, po administered as single dose by LC/MS/MS analysis. In kind it is ADME, organism-based. Also noted: dose 15 mg/kg, dosed compound name [14C]Sunitinib, route oral. Conditions: in vivo. The procedure, abridged:
as §1

The next data set deals with Homo sapiens. Put plainly: Cmax as total radioactivity in human plasma at 50 mg, po administered as single dose measured up to 24 hrs by LC/MS/MS analysis. In kind it is ADME, organism-based. More on the design: dose 50 mg, dosed compound name [14C]Sunitinib, route oral. To be noted: in vivo. The essentials: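 Open-label phase I study in 8 subjects given one 50 mg oral dose of [14C]sunitinib (100 µCi). Plasma total radioactivity was counted by scintillation on triplicate 0.25 mL aliquots. Sunitinib was quantified by LC-MS-MS. Noncompartmental analysis: Cmax read directly, terminal t½ = ln(2)/slope of the log-concentration regression, AUC by linear trapezoidal rule to the last detectable concentration.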

In a further data set the test system is Cynomolgus monkey. Put plainly: Cmax as total radioactivity in male cynomolgus monkey plasma at 6 mg/kg, po administered as single dose by LC/MS/MS analysis. The data set is classed as ADME, organism-based, Macaca fascicularis. More on the design: dose 6 mg/kg, dosed compound name [14C]Sunitinib, route oral. Conditions: in vivo. The procedure, abridged:
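Cynomolgus monkeys of both sexes received one oral gavage of [14C]sunitinib L-malate at 6 mg/kg (37 µCi/kg). Femoral-vein blood was taken into heparin from 0.5 to 336 h. Plasma was kept cold and protected from light, then stored at -80 °C. Total radioactivity was by scintillation counting and sunitinib by methanol-extraction LC-MS-MS. Cmax was from raw data, t½ from the log-linear terminal slope, AUC(0-∞) by linear trapezoidal rule.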

Data set [3] concerns Rattus norvegicus. Briefly: Total drug recovery in female Sprague-Dawley rat at 5 mg/kg, iv administered as single dose during 0 to 72 hrs by liquid scintillation counting. In kind it is ADME, organism-based. Also noted: dose 5 mg/kg, dosed compound name [14C]Sunitinib, route intravenous. To be noted: in vivo.
In data set [4] the test system is Heart. Briefly: Drug concentration in female albino rat heart assessed as radioactivity per gram of tissue at 20 mg/kg administered as single dose via gastric gavage measured after 3 hrs by autoradiographic analysis. In kind it is ADME, organism-based. Also noted: dose 20 mg/kg, dosed compound name [14C]Sunitinib. To be noted: in vivo, po. The essentials:
(§2)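 Sprague Dawley albino rats, ca 7-8 weeks old, dosed once by gastric gavage with [14C]sunitinib L-malate (15 mg freebase/kg, 100 µCi/kg). One male and one female killed by CO2 at 3, 6, 24, 72 and 168 h. Carcasses frozen in solid CO2/hexane, embedded and cut into 30 µm sagittal sections, then freeze-dried. Radioactivity quantified by whole-body autoradiography against standards by regression, background subtracted.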

Data set [5] in a line: Drug concentration in male albino rat thyroid gland assessed as radioactivity per gram of tissue at 20 mg/kg administered as single dose via gastric gavage measured after 3 hrs by autoradiographic analysis. The data set is classed as ADME, organism-based. Also noted: dose 20 mg/kg, dosed compound name [14C]Sunitinib. To be noted: in vivo, po.
For data set [6], the system named is Lung. Briefly: Drug concentration in male albino rat lung assessed as radioactivity per gram of tissue at 20 mg/kg administered as single dose via gastric gavage measured after 6 hrs by autoradiographic analysis. More on the design: dose 20 mg/kg, dosed compound name [14C]Sunitinib. In kind it is ADME, organism-based. To be noted: in vivo, po.
The subject of the next data set is Small intestine. Briefly: Drug concentration in male albino rat small intestine assessed as radioactivity per gram of tissue at 20 mg/kg administered as single dose via gastric gavage measured after 6 hrs by autoradiographic analysis. The data set is classed as ADME, organism-based. More on the design: dose 20 mg/kg, dosed compound name [14C]Sunitinib. To be noted: in vivo, po.

A further data set relates to Pancreas. Put plainly: Drug concentration in female albino rat pancreas assessed as radioactivity per gram of tissue at 20 mg/kg administered as single dose via gastric gavage measured after 6 hrs by autoradiographic analysis. In kind it is ADME, organism-based. More on the design: dose 20 mg/kg, dosed compound name [14C]Sunitinib. To be noted: in vivo, po. The essentials: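 Sprague Dawley (albino) and Lister Hooded (pigmented) rats, ca 7-8 weeks old, 179-310 g, acclimated 7 days. Single gavage dose of [14C]sunitinib L-malate (15 mg freebase/kg, 100 µCi/kg). One male and one female killed by CO2 per time point: albino at 3, 6, 24, 72, 168 h; pigmented at 24, 72, 168, 336 h. Carcasses frozen in solid CO2/hexane, 30 µm sagittal sections freeze-dried. Tissue radioactivity read by quantitative whole-body autoradiography against regression of standards, mean background subtracted.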

The subject of data set [7] is Lung. Put plainly: Drug concentration in male Lister Hooded pigmented rat lung assessed as radioactivity per gram of tissue at 20 mg/kg administered as single dose via gastric gavage measured after 168 hrs by autoradiographic analysis. In kind it is ADME, organism-based. Also noted: dose 20 mg/kg, dosed compound name [14C]Sunitinib. To be noted: in vivo, po.
Data set [8] has as its system Heart. Put plainly: Drug concentration in female albino rat heart assessed as radioactivity per gram of tissue at 20 mg/kg administered as single dose via gastric gavage measured after 6 hrs by autoradiographic analysis. The data set is classed as ADME, organism-based. Also noted: dose 20 mg/kg, dosed compound name [14C]Sunitinib. To be noted: in vivo, po. The essentials:
as §2

Data set [9] can be described thus: Drug concentration in male albino rat bladder assessed as radioactivity per gram of tissue at 20 mg/kg administered as single dose via gastric gavage measured after 3 hrs by autoradiographic analysis. In kind it is ADME, organism-based, Urinary bladder. More on the design: dose 20 mg/kg, dosed compound name [14C]Sunitinib. To be noted: in vivo, po.
Data set [10] has as its system Heart. Briefly: Drug concentration in male albino rat heart assessed as radioactivity per gram of tissue at 20 mg/kg administered as single dose via gastric gavage measured after 3 hrs by autoradiographic analysis. In kind it is ADME, organism-based. Also noted: dose 20 mg/kg, dosed compound name [14C]Sunitinib. Conditions: in vivo, po.
A further data set relates to Brain. Briefly: Drug concentration in male Lister Hooded pigmented rat brain assessed as radioactivity per gram of tissue at 20 mg/kg administered as single dose via gastric gavage measured after 168 hrs by autoradiographic analysis. In kind it is ADME, organism-based. More on the design: dose 20 mg/kg, dosed compound name [14C]Sunitinib. To be noted: in vivo, po.
Another data set relates to Zone of skin. Briefly: Drug concentration in female albino rat abdomen skin assessed as radioactivity per gram of tissue at 20 mg/kg administered as single dose via gastric gavage measured after 24 hrs by autoradiographic analysis. In kind it is ADME, organism-based. More on the design: dose 20 mg/kg, dosed compound name [14C]Sunitinib. Conditions: in vivo, po. The essentials: (§3)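 Sprague Dawley (albino) rats, ca 7-8 weeks old, received a single gastric-gavage dose of [14C]sunitinib L-malate at 20 mg/kg (15 mg freebase/kg, 100 µCi/kg). One animal per sex killed by CO2 at 3, 6, 24, 72 and 168 h, then frozen in CO2/hexane. 30 µm sagittal sections were cut and freeze-dried. Radioactivity per gram quantified by whole-body autoradiography using regression against standards. LOQ 0.04–0.06 µg freebase equiv/g.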

In a further data set the test system is Adrenal. Briefly: Drug concentration in female albino rat adrenal assessed as radioactivity per gram of tissue at 20 mg/kg administered as single dose via gastric gavage measured after 72 hrs by autoradiographic analysis. Also noted: dose 20 mg/kg, dosed compound name [14C]Sunitinib. To be noted: in vivo, po. In kind it is ADME, organism-based. The procedure, abridged: as §3

A short description of data set [11]: Drug concentration in female albino rat bone marrow assessed as radioactivity per gram of tissue at 20 mg/kg administered as single dose via gastric gavage measured after 24 hrs by autoradiographic analysis. To be noted: in vivo, po. In kind it is ADME, organism-based. More on the design: dose 20 mg/kg, dosed compound name [14C]Sunitinib. The procedure, abridged: as §3

The subject of the next data set is Kidney. Put plainly: Drug concentration in female albino rat kidney assessed as radioactivity per gram of tissue at 20 mg/kg administered as single dose via gastric gavage measured after 24 hrs by autoradiographic analysis. In kind it is ADME, organism-based. More on the design: dose 20 mg/kg, dosed compound name [14C]Sunitinib. Conditions: in vivo, po. The essentials:
as §2

Data set [12] can be described thus: Drug concentration in female Lister Hooded pigmented rat eye assessed as radioactivity per gram of tissue at 20 mg/kg administered as single dose via gastric gavage measured after 168 hrs by autoradiographic analysis. More on the design: dose 20 mg/kg, dosed compound name [14C]Sunitinib. Conditions: in vivo, po. In kind it is ADME, organism-based. The essentials: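 Lister Hooded (pigmented) rats, ca 7-8 weeks old, acclimated 7 days, given [14C]sunitinib L-malate by gastric gavage at 20 mg/kg (15 mg freebase/kg, 100 µCi/kg). One male and one female killed by CO2 at 24, 72, 168 and 336 h. Carcasses frozen in solid CO2/hexane and embedded in frozen cellulose. 30 µm sagittal cryosections were freeze-dried. Tissue radioactivity measured by quantitative whole-body autoradiography against calibration standards, with background subtracted.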

`CCN(CC)CCNC(=O)c1c(C)[nH]c(/[14CH]=C2\C(=O)Nc3ccc(F)cc32)c1C.O=C(O)C[C@H](O)C(=O)O`: the Cmax is listed as 2926 ngequiv/ml in the data set with Rattus norvegicus [1], 67.4 ngequiv/ml in the data set with Homo sapiens and 243 ngequiv/ml with Cynomolgus monkey. Also, the t1/2 lambda z in the data set with Rattus norvegicus [2] is 9 h. Besides, the Radiolabel recovery with Rattus norvegicus [3] is listed as 87.4%; with Heart [4], 7.31 ugequiv; in data set [5] it was 18.4 ugequiv; in the data set with Lung [6], 17.87 ugequiv; in the data set on Small intestine it was 5.54 ugequiv; in the data set with Pancreas it was 11.3 ugequiv. For the same compound, the Radiolabel recovery is recorded as 0.06 ugequiv in the data set with Lung [7]; 6.18 ugequiv in the data set on Heart [8]; 3.22 ugequiv in data set [9]; 5.58 ugequiv in the data set with Heart [10]; 0.06 ugequiv with Brain; 4.16 ugequiv with Zone of skin. Moreover, the Radiolabel recovery is recorded as 1.52 ugequiv with Adrenal, 1.21 ugequiv in data set [11], 4.79 ugequiv with Kidney and 73.04 ugequiv in [12].
